Reference: ChEMBL document CHEMBL4613283, “Synthesis, Antiproliferative Effect, and Topoisomerase II Inhibitory Activity of 3-Methyl-2-phenyl-1H-indoles” (2020)
The source made the active and inactive calls. The calls are words filed in the database; no cut-off is given here.

Columns and labels:
[1] = tested on: MSTO-211H; assay: Growth inhibition of human MSTO-211H cells incubated for 72 hrs by trypan blue assay; format: functional
In short: (§1)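 HeLa, A2780 and MSTO-211H human tumor cells; GI50 taken as the concentration (μM) inhibiting growth of 50% of cells relative to an untreated control culture; mean ± SD of at least three independent experiments.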

[2] = tested on: A2780; assay: Growth inhibition of human A2780 cells incubated for 72 hrs by trypan blue assay; format: functional; conditions: A2780, 72 h; in short: as §1
[3] = tested on: HeLa; assay: Growth inhibition of human HeLa cells incubated for 72 hrs by trypan blue assay; format: functional; in short: as §1
[4] = target: DNA topoisomerase 2-alpha (Homo sapiens) (UniProt P11388); assay: Inhibition of recombinant human topoisomerase 2 alpha-mediated relaxation of supercoiled pBR322 DNA at 100 uM incubated for 30 mins by ethidium bromide staining based agarose gel electrophoresis method
DNA topoisomerase 2-alpha (Homo sapiens), sequence (P11388 whole entry): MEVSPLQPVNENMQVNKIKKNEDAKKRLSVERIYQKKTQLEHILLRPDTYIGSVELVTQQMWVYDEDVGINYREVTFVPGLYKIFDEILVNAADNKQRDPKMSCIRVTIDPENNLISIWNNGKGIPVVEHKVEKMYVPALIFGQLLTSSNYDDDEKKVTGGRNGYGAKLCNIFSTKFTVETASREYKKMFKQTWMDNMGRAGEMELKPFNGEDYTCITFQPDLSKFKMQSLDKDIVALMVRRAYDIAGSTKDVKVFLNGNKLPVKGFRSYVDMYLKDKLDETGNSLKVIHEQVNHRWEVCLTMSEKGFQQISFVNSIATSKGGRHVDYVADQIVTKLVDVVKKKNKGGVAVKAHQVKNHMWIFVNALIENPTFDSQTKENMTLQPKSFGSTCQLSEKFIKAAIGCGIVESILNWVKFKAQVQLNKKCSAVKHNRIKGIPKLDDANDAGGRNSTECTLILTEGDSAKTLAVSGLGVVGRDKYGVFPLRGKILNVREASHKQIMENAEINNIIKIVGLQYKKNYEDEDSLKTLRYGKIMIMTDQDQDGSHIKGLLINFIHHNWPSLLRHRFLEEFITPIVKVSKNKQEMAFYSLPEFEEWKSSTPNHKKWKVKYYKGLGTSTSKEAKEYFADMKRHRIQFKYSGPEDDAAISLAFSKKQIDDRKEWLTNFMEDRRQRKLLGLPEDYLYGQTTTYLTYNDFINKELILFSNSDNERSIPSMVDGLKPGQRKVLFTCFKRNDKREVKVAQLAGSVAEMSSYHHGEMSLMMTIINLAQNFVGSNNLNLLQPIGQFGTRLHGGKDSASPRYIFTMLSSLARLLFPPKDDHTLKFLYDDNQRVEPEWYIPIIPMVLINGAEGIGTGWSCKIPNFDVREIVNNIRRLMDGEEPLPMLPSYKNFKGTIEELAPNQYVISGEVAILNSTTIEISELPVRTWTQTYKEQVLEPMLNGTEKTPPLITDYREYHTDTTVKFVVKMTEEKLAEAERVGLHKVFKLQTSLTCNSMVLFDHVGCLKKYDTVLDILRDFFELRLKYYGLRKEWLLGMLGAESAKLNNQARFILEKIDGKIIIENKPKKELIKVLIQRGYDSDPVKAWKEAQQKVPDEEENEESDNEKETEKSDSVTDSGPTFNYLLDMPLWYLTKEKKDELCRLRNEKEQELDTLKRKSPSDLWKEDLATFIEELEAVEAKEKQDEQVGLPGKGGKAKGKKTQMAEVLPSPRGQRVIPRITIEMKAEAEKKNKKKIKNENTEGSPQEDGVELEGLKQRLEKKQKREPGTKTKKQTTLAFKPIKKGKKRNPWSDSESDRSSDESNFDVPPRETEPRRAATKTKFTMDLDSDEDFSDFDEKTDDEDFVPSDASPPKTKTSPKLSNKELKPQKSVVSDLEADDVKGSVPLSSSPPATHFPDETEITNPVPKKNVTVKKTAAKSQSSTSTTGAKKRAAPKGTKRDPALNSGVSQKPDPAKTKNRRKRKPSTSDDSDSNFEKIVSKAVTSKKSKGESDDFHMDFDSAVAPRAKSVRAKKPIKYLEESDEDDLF
In short: (§2)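 Supercoiled pBR322 plasmid incubated with human recombinant topoisomerase II without or with compound at 100 μM, or at 25 and 50 μM; m-AMSA 20 μM as reference; relaxation inhibition judged from electrophoretic pattern of supercoiled DNA versus relaxed topoisomers.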

[5] = target: DNA topoisomerase 2-alpha (Homo sapiens) (UniProt P11388); assay: Inhibition of recombinant human topoisomerase 2 alpha-mediated relaxation of supercoiled pBR322 DNA at 50 uM incubated for 30 mins by ethidium bromide staining based agarose gel electrophoresis method; in short: as §2
[6] = target: DNA topoisomerase 2-alpha (Homo sapiens) (UniProt P11388); assay: Inhibition of recombinant human topoisomerase 2 alpha-mediated relaxation of supercoiled pBR322 DNA at 25 uM incubated for 30 mins by ethidium bromide staining based agarose gel electrophoresis method; in short: as §2
[7] = target: DNA topoisomerase 2-alpha (Homo sapiens) (UniProt P11388); assay: Inhibition of recombinant human topoisomerase 2 alpha-mediated relaxation of supercoiled pBR322 DNA at 100 uM incubated for 30 mins by ethidium bromide staining based agarose gel electrophoresis method relative to control; in short: as §2
[8] = tested on: A2780; assay: Induction of apoptosis in human A2780 cells assessed as increase in sub-G0 accumulation at 50 uM incubated for 28 hrs by propidium iodide staining based flow cytometry relative to control; format: functional
In short: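 A2780 cells treated 28 h at 10 and 50 μM alongside untreated control, stained with propidium iodide, DNA content per cell measured by flow cytometry; apoptotic fraction taken as sub-G0 (hypodiploid) peak.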

[9] = tested on: A2780; assay: Induction of apoptosis in human A2780 cells assessed as polarization of mitochondrial membrane potential at 50 uM incubated for 28 hrs by JC-1 staining based flow cytometry (reference value: 96.1 %); format: functional
In short: (§3)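 A2780 cells exposed 28 h to increasing concentrations versus untreated control, stained with JC-1 and analysed by flow cytometry; mitochondrial potential read as red aggregate versus green monomer fluorescence; percentages of cells with polarized and depolarized mitochondria reported.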

[10] = tested on: A2780; assay: Induction of apoptosis in human A2780 cells assessed as depolarization of mitochondrial membrane potential at 10 uM incubated for 28 hrs by JC-1 staining based flow cytometry (reference value: 3.8 %); format: functional; in short: as §3
[11] = tested on: A2780; assay: Induction of apoptosis in human A2780 cells assessed as polarization of mitochondrial membrane potential at 10 uM incubated for 28 hrs by JC-1 staining based flow cytometry (reference value: 96.1 %); format: functional; in short: as §3
[12] = tested on: A2780; assay: Induction of apoptosis in human A2780 cells assessed as decrease of mitochondrial membrane potential incubated for 28 hrs by JC-1 staining based flow cytometry
[13] = target: DNA topoisomerase 2-alpha (Homo sapiens) (UniProt P11388); assay: Inhibition of recombinant human topoisomerase 2 alpha-mediated relaxation of supercoiled pBR322 DNA at 50 uM incubated for 30 mins by ethidium bromide staining based agarose gel electrophoresis method relative to control; in short: as §2
[14] = tested on: A2780; assay: Induction of apoptosis in human A2780 cells assessed as depolarization of mitochondrial membrane potential at 50 uM incubated for 28 hrs by JC-1 staining based flow cytometry (reference value: 3.8 %); format: functional; in short: as §3

GI50 [2] | GI50 [3] | inhibition [4] | SMILES | GI50 [1] | further results
9 µM | > 20 µM | inactive | CCCn1c(-c2ccc(O)cc2)c(C)c2ccccc21 | 7.1 µM | –
7.4 µM | 18 µM | Active | Cc1c(-c2ccc(O)c(O)c2)n(CCCOc2ccccc2)c2ccc(O)cc12 | 7.1 µM | –
4.3 µM | 10 µM | Active | Cc1c(-c2ccc(O)c(O)c2)n(CCCCOc2ccccc2)c2ccc(O)cc12 | 3.4 µM | –
14 µM | > 20 µM | inactive | Cc1c(-c2ccc(O)c(O)c2)n(C)c2ccc(O)cc12 | > 20 µM | –
11 µM | 16 µM | Active | Cc1c(-c2ccc(O)cc2)[nH]c2ccc(O)cc12 | > 20 µM | inhibition [5]: inactive; inhibition [6]: inactive
17 µM | > 20 µM | inactive | COc1ccc2c(c1)c(C)c(-c1ccc(OC)c(OC)c1)n2CCCCOc1ccccc1 | 13 µM | –
13 µM | > 20 µM | inactive | CCOC(=O)Cn1c(-c2ccc(O)cc2)c(C)c2ccccc21 | > 20 µM | –
> 20 µM | > 20 µM | – | Cc1c(-c2ccc(O)cc2)[nH]c2ccccc12 | > 20 µM | –
0.027 µM | 0.031 µM | – | COc1cc(NS(C)(=O)=O)ccc1Nc1c2ccccc2nc2ccccc12 [AMSACRINE] | 0.019 µM | –
3.1 µM | 11 µM | Active | Cc1c(-c2ccc(O)cc2)n(CCCCOc2ccccc2)c2ccccc12 | 3.3 µM | –
8.4 µM | > 20 µM | Active | CCCn1c(-c2ccc(O)c(O)c2)c(C)c2cc(O)ccc21 | > 20 µM | –
> 20 µM | > 20 µM | inactive | Cc1c(-c2ccc(O)cc2)n(CC(=O)O)c2ccccc12 | > 20 µM | –
2.2 µM | > 20 µM | – | Cc1c(-c2ccc(O)c(O)c2)[nH]c2ccc(O)cc12 | > 20 µM | inhibition [5]: Active; inhibition [6]: Active; inhibition [7]: 100%
2.3 µM | 7.9 µM | Active | CCCn1c(-c2ccc(O)cc2)c(C)c2cc(O)ccc21 | 2.9 µM | –
4.7 µM | 15 µM | Active | Cc1c(-c2ccc(O)cc2)n(CCOc2ccccc2)c2ccc(O)cc12 | 7.6 µM | –
> 20 µM | > 20 µM | – | Cc1c(-c2ccc(OC(=O)c3c[nH]cn3)cc2)[nH]c2ccccc12 | > 20 µM | –
2.2 µM | 4.4 µM | Active | Cc1c(-c2ccc(O)cc2)n(CCCOc2ccccc2)c2ccc(O)cc12 | 2.4 µM | Activity [8]: 30%; inhibition [5]: Active; inhibition [6]: Active; Activity [9]: 57.7%; Activity [10]: 12.6%; Activity [11]: 87%; Activity [12]: Dose-dependent effect; inhibition [13]: 100%; Activity [14]: 42.2%
13 µM | > 20 µM | – | Cc1ncsc1C(=O)Oc1ccc(-c2[nH]c3ccccc3c2C)cc1 | > 20 µM | –
2 µM | 4 µM | Active | Cc1c(-c2ccc(O)cc2)n(CCCCOc2ccccc2)c2ccc(O)cc12 | 2.9 µM | –

SMILES | GI50 [2] | GI50 [3] | inhibition [4] | GI50 [1] | further results
O=c1c(O)c(-c2ccc(O)c(O)c2)oc2cc(O)cc(O)c12 [QUERCETIN] | 19.7 µM | 17.7 µM | – | > 20 µM | –
